Experimental data: ChEMBL document CHEMBL3407388, “Synthesis, anticancer activity and molecular docking studies on a series of heterocyclic trans-cyanocombretastatin analogues as antitubulin agents” (2015)

Legend:
Assay type in all cases: functional
RPMI-8226 = experiment: Cytotoxicity against human RPMI8226 cells assessed as growth inhibition after 48 hrs by SRB assay; conditions: RPMI-8226, 48 h
Procedure, shortened: (§1)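 NCI 60-cell panel; compounds passing a single-dose screen (10−5 M, 48 h) were tested at five 10-fold dilutions (10−4 to 10−8 M) with 48 h drug exposure. GI50 is the molar concentration giving 50% reduction in net cell growth relative to cell numbers on day 0.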

HCC 2998 = experiment: Cytotoxicity against human HCC2998 cells assessed as growth inhibition after 48 hrs by SRB assay; conditions: HCC 2998, 48 h; procedure, shortened: as §1
DU-145 = experiment: Cytotoxicity against human DU145 cells assessed as growth inhibition after 48 hrs by SRB assay; conditions: DU-145, 48 h; procedure, shortened: as §1
NCI-H23 = experiment: Cytotoxicity against human NCI-H23 cells assessed as growth inhibition after 48 hrs by SRB assay; conditions: NCI-H23, 48 h; procedure, shortened: as §1
K562 = experiment: Cytotoxicity against human K562 cells assessed as growth inhibition after 48 hrs by SRB assay; conditions: K562, 48 h; procedure, shortened: as §1
SF-295 = experiment: Cytotoxicity against human SF295 cells assessed as growth inhibition after 48 hrs by SRB assay; conditions: SF-295, 48 h; procedure, shortened: as §1
HT-29 = experiment: Cytotoxicity against human HT-29 cells assessed as growth inhibition after 48 hrs by SRB assay; conditions: HT-29, 48 h; procedure, shortened: as §1
MDA-MB-231 = experiment: Cytotoxicity against human MDA-MB-231 cells assessed as growth inhibition after 48 hrs by SRB assay; conditions: MDA-MB-231, 48 h; procedure, shortened: as §1
SNB-19 = experiment: Cytotoxicity against human SNB19 cells assessed as growth inhibition after 48 hrs by SRB assay; conditions: SNB-19, 48 h; procedure, shortened: as §1
COLO 205 = experiment: Cytotoxicity against human COLO205 cells assessed as growth inhibition after 48 hrs by SRB assay; conditions: COLO 205, 48 h; procedure, shortened: as §1
[1] = Cytotoxicity against human UACC62 cells assessed as growth inhibition after 48 hrs by SRB assay; conditions: UACC-62, 48 h
[2] = Cytotoxicity against human OVCAR8 cells assessed as growth inhibition after 48 hrs by SRB assay; conditions: OVCAR-8, 48 h; procedure, shortened: as §1
[3] = Cytotoxicity against human OVCAR3 cells assessed as growth inhibition after 48 hrs by SRB assay; conditions: OVCAR-3, 48 h; procedure, shortened: as §1
SW-620 = experiment: Cytotoxicity against human SW620 cells assessed as growth inhibition after 48 hrs by SRB assay; conditions: SW-620, 48 h
SF-268 = experiment: Cytotoxicity against human SF268 cells assessed as growth inhibition after 48 hrs by SRB assay; conditions: SF-268, 48 h; procedure, shortened: as §1
MOLT-4 = experiment: Cytotoxicity against human MOLT4 cells assessed as growth inhibition after 48 hrs by SRB assay; conditions: MOLT-4, 48 h; procedure, shortened: as §1
TK-10 = experiment: Cytotoxicity against human TK10 cells assessed as growth inhibition after 48 hrs by SRB assay; conditions: TK-10, 48 h
[4] = Cytotoxicity against human OVCAR4 cells assessed as growth inhibition after 48 hrs by SRB assay; conditions: OVCAR-4, 48 h; procedure, shortened: as §1
U-251 = experiment: Cytotoxicity against human U251 cells assessed as growth inhibition after 48 hrs by SRB assay; conditions: U-251, 48 h
A498 = experiment: Cytotoxicity against human A498 cells assessed as growth inhibition after 48 hrs by SRB assay; conditions: A498, 48 h; procedure, shortened: as §1
SK-OV-3 = experiment: Cytotoxicity against human SKOV3 cells assessed as growth inhibition after 48 hrs by SRB assay; conditions: SK-OV-3, 48 h; procedure, shortened: as §1
[5] = Cytotoxicity against human PC3 cells assessed as growth inhibition after 48 hrs by SRB assay; conditions: PC-3, 48 h; procedure, shortened: as §1
786-0 = experiment: Cytotoxicity against human 786-0 cells assessed as growth inhibition after 48 hrs by SRB assay; conditions: 786-0, 48 h; procedure, shortened: as §1
BT-549 = experiment: Cytotoxicity against human BT549 cells assessed as growth inhibition after 48 hrs by SRB assay; conditions: BT-549, 48 h; procedure, shortened: as §1
MCF7 = experiment: Cytotoxicity against human MCF7 cells assessed as growth inhibition after 48 hrs by SRB assay; conditions: MCF7, 48 h; procedure, shortened: as §1
RXF 393 = experiment: Cytotoxicity against human RXF393 cells assessed as growth inhibition after 48 hrs by SRB assay; conditions: RXF 393, 48 h; procedure, shortened: as §1
LOX IMVI = experiment: Cytotoxicity against human LOXIMVI cells assessed as growth inhibition after 48 hrs by SRB assay; procedure, shortened: as §1
NCI-H226 = experiment: Cytotoxicity against human NCI-H226 cells assessed as growth inhibition after 48 hrs by SRB assay; conditions: NCI-H226, 48 h; procedure, shortened: as §1
SN12C = experiment: Cytotoxicity against human SN12C cells assessed as growth inhibition after 48 hrs by SRB assay; procedure, shortened: as §1
IGROV-1 = experiment: Cytotoxicity against human IGROV1 cells assessed as growth inhibition after 48 hrs by SRB assay; conditions: IGROV-1, 48 h; procedure, shortened: as §1
CAKI-1 = experiment: Cytotoxicity against human Caki1 cells assessed as growth inhibition after 48 hrs by SRB assay; conditions: CAKI-1, 48 h; procedure, shortened: as §1
SF-539 = experiment: Cytotoxicity against human SF539 cells assessed as growth inhibition after 48 hrs by SRB assay; conditions: SF-539, 48 h; procedure, shortened: as §1
NCI-H460 = experiment: Cytotoxicity against human NCI-H460 cells assessed as growth inhibition after 48 hrs by SRB assay; conditions: NCI-H460, 48 h; procedure, shortened: as §1
SK-MEL-5 = experiment: Cytotoxicity against human SK-MEL-5 cells assessed as growth inhibition after 48 hrs by SRB assay; conditions: SK-MEL-5, 48 h; procedure, shortened: as §1
M14 = experiment: Cytotoxicity against human M14 cells assessed as growth inhibition after 48 hrs by SRB assay; conditions: M14, 48 h; procedure, shortened: as §1
MDA-MB-435 = experiment: Cytotoxicity against human MDA-MB-435 cells assessed as growth inhibition after 48 hrs by SRB assay; conditions: MDA-MB-435, 48 h; procedure, shortened: as §1
KM12 = experiment: Cytotoxicity against human KM12 cells assessed as growth inhibition after 48 hrs by SRB assay; conditions: KM12, 48 h; procedure, shortened: as §1
[6] = Cytotoxicity against human HCT15 cells assessed as growth inhibition after 48 hrs by SRB assay; conditions: HCT-15, 48 h; procedure, shortened: as §1
[7] = Cytotoxicity against human OVCAR5 cells assessed as growth inhibition after 48 hrs by SRB assay; conditions: OVCAR-5, 48 h; procedure, shortened: as §1
[8] = Cytotoxicity against human UO31 cells assessed as growth inhibition after 48 hrs by SRB assay; conditions: UO-31, 48 h
[9] = Cytotoxicity against human NCI-ADR-RES cells assessed as growth inhibition after 48 hrs by SRB assay; procedure, shortened: as §1
[10] = Cytotoxicity against human Hs578T cells assessed as growth inhibition after 48 hrs by SRB assay; conditions: Hs-578T; procedure, shortened: as §1
HL-60(TB) = experiment: Cytotoxicity against human HL-60(TB) cells assessed as growth inhibition after 48 hrs by SRB assay; conditions: HL-60, 48 h
Procedure, shortened: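 NCI 60-cell panel, leukemia subpanel. Five-dose screen at 10-fold dilutions from 10−4 to 10−8 M with 48 h drug exposure. GI50 is the molar concentration giving 50% reduction in net cell growth compared with cell numbers on day 0.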

COc1cc(/C(C#N)=C/c2cc3ccccc3[nH]2)cc(OC)c1OC
GI50 (RPMI-8226): < 10 nM | GI50 (HCC 2998): 18 nM | GI50 (DU-145): < 10 nM | GI50 (NCI-H23): < 10 nM | GI50 (K562): < 10 nM | GI50 (SF-295): < 10 nM | GI50 (HT-29): < 10 nM | GI50 (MDA-MB-231): 14 nM | GI50 (SNB-19): < 10 nM | GI50 (COLO 205): 16 nM | GI50 [1]: < 10 nM | GI50 [2]: < 10 nM | GI50 [3]: < 10 nM | GI50 (SW-620): < 10 nM | GI50 (SF-268): 15 nM | GI50 (MOLT-4): 23 nM | GI50 (TK-10): < 10 nM | GI50 [4]: 15200 nM | GI50 (U-251): < 10 nM | GI50 (A498): < 10 nM | GI50 (SK-OV-3): < 10 nM | GI50 [5]: < 10 nM | GI50 (786-0): < 10 nM | GI50 (BT-549): < 10 nM | GI50 (MCF7): 16 nM | GI50 (RXF 393): < 10 nM | GI50 (LOX IMVI): < 10 nM | GI50 (NCI-H226): < 10 nM | GI50 (SN12C): < 10 nM | GI50 (IGROV-1): < 10 nM | GI50 (CAKI-1): < 10 nM | GI50 (SF-539): < 10 nM | GI50 (NCI-H460): < 10 nM | GI50 (SK-MEL-5): < 10 nM | GI50 (M14): < 10 nM | GI50 (MDA-MB-435): < 10 nM | GI50 (KM12): < 10 nM | GI50 [6]: < 10 nM | GI50 [7]: 80 nM | GI50 [8]: < 10 nM | GI50 [9]: < 10 nM | GI50 [10]: < 10 nM | GI50 (HL-60(TB)): < 10 nM

COc1ccc(/C(C#N)=C/c2cc3ccccc3o2)cc1OC
GI50 (RPMI-8226): 1320 nM | GI50 (HCC 2998): 2330 nM | GI50 (DU-145): 1300 nM | GI50 (NCI-H23): 3110 nM | GI50 (K562): 467 nM | GI50 (SF-295): 708 nM | GI50 (HT-29): 373 nM | GI50 (MDA-MB-231): 1210 nM | GI50 (SNB-19): 5550 nM | GI50 (COLO 205): 404 nM | GI50 [1]: 557 nM | GI50 [2]: 3980 nM | GI50 [3]: 279 nM | GI50 (SW-620): 388 nM | GI50 (SF-268): 2050 nM | GI50 (MOLT-4): 548 nM | GI50 (TK-10): 2280 nM | GI50 [4]: 7190 nM | GI50 (U-251): 760 nM | GI50 (A498): 540 nM | GI50 (SK-OV-3): 2490 nM | GI50 [5]: 2410 nM | GI50 (786-0): 5840 nM | GI50 (BT-549): 950 nM | GI50 (MCF7): 446 nM | GI50 (RXF 393): 1300 nM | GI50 (LOX IMVI): 930 nM | GI50 (NCI-H226): 34500 nM | GI50 (SN12C): 956 nM | GI50 (IGROV-1): 1270 nM | GI50 (CAKI-1): 492 nM | GI50 (SF-539): 1560 nM | GI50 (NCI-H460): 472 nM | GI50 (SK-MEL-5): 564 nM | GI50 (M14): 437 nM | GI50 (MDA-MB-435): 229 nM | GI50 (KM12): 356 nM | GI50 [6]: 469 nM | GI50 [7]: 5230 nM | GI50 [8]: 3790 nM | GI50 [9]: 317 nM | GI50 [10]: 1880 nM | GI50 (HL-60(TB)): 481 nM

COc1ccc(/C(C#N)=C/c2c[nH]c3ccccc23)cc1OC
GI50 (RPMI-8226): 3960 nM | GI50 (HCC 2998): 12600 nM | GI50 (DU-145): 22600 nM | GI50 (NCI-H23): 7190 nM | GI50 (K562): 1650 nM | GI50 (SF-295): 4920 nM | GI50 (HT-29): 3320 nM | GI50 (MDA-MB-231): 7180 nM | GI50 (SNB-19): 24200 nM | GI50 (COLO 205): 5310 nM | GI50 [1]: 6980 nM | GI50 [2]: 7380 nM | GI50 [3]: 5680 nM | GI50 (SW-620): 3530 nM | GI50 (SF-268): 18900 nM | GI50 (MOLT-4): 3990 nM | GI50 (TK-10): 13200 nM | GI50 [4]: 22100 nM | GI50 (U-251): 4970 nM | GI50 (A498): 3360 nM | GI50 (SK-OV-3): 11900 nM | GI50 [5]: 7850 nM | GI50 (786-0): 14100 nM | GI50 (BT-549): 5380 nM | GI50 (MCF7): 3100 nM | GI50 (RXF 393): 4480 nM | GI50 (LOX IMVI): 5320 nM | GI50 (NCI-H226): 20900 nM | GI50 (SN12C): 8100 nM | GI50 (IGROV-1): 21000 nM | GI50 (CAKI-1): 4340 nM | GI50 (SF-539): 8420 nM | GI50 (NCI-H460): 4510 nM | GI50 (SK-MEL-5): 4270 nM | GI50 (M14): 3750 nM | GI50 (MDA-MB-435): 3950 nM | GI50 (KM12): 4040 nM | GI50 [6]: 3700 nM | GI50 [7]: > 100000 nM | GI50 [8]: 14300 nM | GI50 [9]: 1700 nM | GI50 [10]: 12900 nM | GI50 (HL-60(TB)): 4570 nM
